Holding throughout (type): functional, Erythrocyte
The nature of test [1]: Antiinflammatory activity assessed as prevention of hypotonicity-induced lysis of human RBC at 200 ug/ml. A digest of the protocol: (§1)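 Human blood spun at 1500 rpm; packed cells washed in isotonic NaCl (0.85%, pH 7.2) and resuspended 10% v/v. Mixture: compound, 1 ml phosphate buffer (0.15 M, pH 7.4), 2 ml hypotonic NaCl (0.36%), 0.5 ml cell suspension; control used distilled water instead of hypotonic saline. Incubated 37 °C, 30 min, centrifuged; supernatant hemoglobin read at 500 nm.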

Test [2] in a line: Antiinflammatory activity assessed as prevention of hypotonicity-induced lysis of human RBC at 50 ug/ml. The procedure, abridged: as §1
Test [3] is described as follows: Antiinflammatory activity assessed as prevention of hypotonicity-induced lysis of human RBC at 100 ug/ml. A digest of the protocol:
as §1

A short description of test [4]: Antiinflammatory activity assessed as prevention of hypotonicity-induced lysis of human RBC at 10 ug/ml. A digest of the protocol:
as §1

The values below come from ChEMBL document CHEMBL1145301, “Synthesis and study of anti-inflammatory activity of some novel cyclophane amides” (2006).

For `Cc1cc2c(cc1C)COc1ccccc1C(=O)N(c1ccccc1)CCNC(=O)COc1ccccc1OCC(=O)NCCN(c1ccccc1)C(=O)c1ccccc1OC2`, the Activity is listed as 47.97% in test [1], 41.72% in test [2], 45.25% in test [3] and 38.84% in test [4].
Take `Cc1cc2c(cc1C)COc1ccccc1C(=O)Nc1ccccc1SCc1ccc(cc1)-c1cccc(c1)-c1ccc(cc1)CSc1ccccc1NC(=O)c1ccccc1OC2`: the Activity in test [1] stood at 54.14%; in test [2], 49.37%; in test [3] it was 51.42%; in test [4], 48.27%.
For `Cc1cc2c(cc1C)COc1ccccc1C(=O)Nc1ccccc1SCCOc1ccc(cc1)NC(=O)c1ccccc1OC2` the same measures were 51.27%, 45.63%, 50.25% and 44.28%.
On to `Cc1cc2c(cc1C)COc1ccccc1C(=O)Nc1ccccc1SCc1ccc(cc1)-c1ccc(cc1)CSc1ccccc1NC(=O)c1ccccc1OC2`, for which the Activity in test [1] worked out at 91%; in test [2] it was 82.43%; in test [3] it was 89.67%; in test [4], 65.17%.
As to `Cc1cc2c(cc1C)COc1ccccc1C(=O)Nc1ccccc1SCc1ccc(cc1)NC(=O)c1ccccc1OC2`, the Activity in test [1] is reported as 60.86%; in test [2], 52.27%; in test [3], 56.04%; in test [4], 50.31%.
The corresponding values for `O=C1CSc2ccccc2NC(=O)c2ccccc2OCc2ccccc2COc2ccccc2C(=O)Nc2ccccc2SCC(=O)Nc2ccccc2N1` are 49.65%, 42.6%, 48.72% and 40.53%.
Regarding `C[C@]12C=CC(=O)C=C1CC[C@@H]1[C@@H]2[C@@H](O)C[C@@]2(C)[C@H]1CC[C@]2(O)C(=O)CO` [PREDNISOLONE], the values for the Activity in test [2] and in test [3] were 59.34% and 86.37%, respectively.
